Results from ChEMBL document CHEMBL5653622 (Oncotarget, 2016).
Activity calls are given as the source filed them. No cut-off for these calls is given here.

Columns and labels:
[1] = target: Serine/threonine-protein kinase PAK 6 (Homo sapiens) (UniProt Q9NQU5); assay: Inhibition of human PAK6 assessed as remaining activity at 10 uM in presence of ATP by radiometric kinase assay relative to control
[2] = target: Dual specificity protein kinase TTK (Homo sapiens) (UniProt P33981); assay: Inhibition of human TTK assessed as remaining activity at 10 uM in presence of ATP by radiometric kinase assay relative to control
[3] = test system: Mus musculus; assay: In vivo inhibition of CHK1 in CRTac:Ncr-Fox1 mouse xenografted with human HT-29 cells assessed as reduction of phosphorylation of CHK1 on S296 at 50 mg/kg, po administered for 24 hrs by Western blotting analysis; assay type: functional, organism-based
In short: (§1)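 HT29 s.c. xenografts in female athymic nude mice. Single gemcitabine dose 100mg/kg i.v. on day 0, then one inhibitor dose 50 or 100mg/kg p.o. (DPTW vehicle) 24h later. Tumors taken 24h after the last dose, western blotted, and signals quantified by normalizing to GAPDH.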

[4] = target: Serine/threonine-protein kinase N2 (Homo sapiens) (UniProt Q16513); assay: Inhibition of human PRK2 assessed as remaining activity at 10 uM in presence of ATP by radiometric kinase assay relative to control
[5] = Toxicity in Emu-Myc driven transgenic mouse transplant model of B-cell lymphoma assessed as reduction in weight of bone marrow at 150 mg/kg, po administered for 9 days; assay type: organism-based; conditions: in vivo, 216 h, time 9 day
[6] = target: Homeodomain-interacting protein kinase 2 (Homo sapiens) (UniProt Q9H2X6); assay: Inhibition of human HIPK2 assessed as remaining activity at 10 uM in presence of ATP by radiometric kinase assay relative to control
[7] = target: Casein kinase I (Homo sapiens) (UniProt Q9HCP0+P78368+P48730+P49674+P48729); assay: Inhibition of human CK1 assessed as remaining activity at 10 uM in presence of ATP by radiometric kinase assay relative to control; assay type: protein assay
[8] = target: Serine/threonine-protein kinase TAO1 (Homo sapiens) (UniProt Q7L7X3); assay: Inhibition of human TAO1 assessed as remaining activity at 10 uM in presence of ATP by radiometric kinase assay relative to control
[9] = target: Fibroblast growth factor receptor 1 (Homo sapiens) (UniProt P11362); assay: Inhibition of human FGF-R1 assessed as remaining activity at 10 uM in presence of ATP by radiometric kinase assay relative to control
[10] = target: Serine/threonine-protein kinase PLK1 (Homo sapiens) (UniProt P53350); assay: Inhibition of human PLK1 assessed as remaining activity at 10 uM in presence of ATP by radiometric kinase assay relative to control
[11] = target: Dual specificity protein kinase CLK2 (Homo sapiens, UniProt P49760); assay: Inhibition of human CLK2 at 10 uM in presence of ATP by radiometric kinase assay relative to control
[12] = test system: Mus musculus; assay: In vivo inhibition of CHK1 in CRTac:Ncr-Fox1 mouse xenografted with human HT-29 cells assessed as reduction of phosphorylation of CDK1 on Y15 at 100 mg/kg, po administered for 24 hrs by Western blotting analysis; assay type: functional, organism-based; in short: as §1
[13] = target: Serine/threonine-protein kinase PAK 5 (Homo sapiens) (UniProt Q9P286); assay: Inhibition of human PAK5 assessed as remaining activity at 10 uM in presence of ATP by radiometric kinase assay relative to control
[14] = Half life in BALB/C mouse spleen at 10 mg/kg, iv by LC/MS-MS analysis; assay type: ADME, organism-based
In short: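 Female BALB/c mice received a single bolus of 10mg/kg, either i.v. or p.o. The oral vehicle was DPTW (10% DMSO, 20% PEG400, 5% Tween 80, 65% water). Plasma and spleen homogenates were extracted with methanol containing internal standards. Drug levels were measured by LC/MS-MS, and pharmacokinetic parameters were calculated from the concentration-time profiles.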

[15] = test system: Mus musculus; assay: In vivo inhibition of CHK1 in CRTac:Ncr-Fox1 athymic mouse xenografted with human Calu-6 cells assessed as inhibition of CHK1 phosphorylation on S296 at 150 mg/kg, po in presence of gemcitabine and carboplatin by ELISA analysis; assay type: functional, organism-based
[16] = Toxicity in Emu-Myc driven transgenic mouse transplant model of B-cell lymphoma assessed as reduction in weight of the brachial/axillary lymph nodes at 150 mg/kg, po administered for 9 days; assay type: organism-based; conditions: in vivo, 216 h, time 9 day
[17] = Cmax in BALB/C mouse plasma at 10 mg/kg, po by LC/MS-MS analysis; assay type: ADME, organism-based
In short: (§2)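 Female BALB/c mice received a single 10mg/kg bolus i.v. or p.o. Plasma (and spleen homogenate) extracted with methanol containing internal standards. Concentrations were measured by LC/MS-MS and PK parameters calculated with modelling software.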

[18] = Inhibition of human CDK2/Cyclin A by FRET based Z-LYTE kinase assay
[19] = test system: Mus musculus; assay: In vivo inhibition of total CHK1 in CRTac:Ncr-Fox1 athymic mouse xenografted with human Calu-6 cells at 150 mg/kg, po in presence of gemcitabine and carboplatin by Western blotting analysis; assay type: functional, organism-based
In short: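 Female CRTac:Ncr-Fox1(nu) athymic mice carried s.c. Calu6 xenografts. Tumors were taken 6h after the last inhibitor dose, lysed in CHAPS buffer, and immunoblotted with GAPDH as loading control.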

[20] = Clearance in BALB/C mouse plasma at 10 mg/kg, po by LC/MS-MS analysis; assay type: ADME, organism-based; in short: as §2
[21] = target: Ephrin type-B receptor 2 (Homo sapiens) (UniProt P29323); assay: Inhibition of human EPH-B2 assessed as remaining activity at 10 uM in presence of ATP by radiometric kinase assay relative to control
[22] = target: Tau-tubulin kinase 1 (Homo sapiens) (UniProt Q5TCY1); assay: Inhibition of human TTBK1 assessed as remaining activity at 10 uM in presence of ATP by radiometric kinase assay relative to control
[23] = target: Serine/threonine-protein kinase Sgk1 (Homo sapiens) (UniProt O00141); assay: Inhibition of human SGK1 assessed as remaining activity at 10 uM in presence of ATP by radiometric kinase assay relative to control
[24] = target: Ribosomal protein S6 kinase alpha-3 (Homo sapiens, UniProt P51812); assay: Inhibition of human RSK2 by FRET based Z-LYTE kinase assay
[25] = Plasma protein binding in nude mouse at 10 uM; assay type: ADME, cell-free
[26] = target: NUAK family SNF1-like kinase 1 (Homo sapiens, UniProt O60285); assay: Inhibition of human NUAK1 by FRET based Z-LYTE kinase assay
[27] = target: Mitogen-activated protein kinase 3 (Homo sapiens) (UniProt P27361); assay: Inhibition of human ERK1 assessed as remaining activity at 10 uM in presence of ATP by radiometric kinase assay relative to control
[28] = target: Serine/threonine-protein kinase tousled-like 1 (Homo sapiens) (UniProt Q9UKI8); assay: Inhibition of human TLK1 assessed as remaining activity at 10 uM in presence of ATP by radiometric kinase assay relative to control

Mitogen-activated protein kinase 3 (Homo sapiens), sequence (P27361 whole entry): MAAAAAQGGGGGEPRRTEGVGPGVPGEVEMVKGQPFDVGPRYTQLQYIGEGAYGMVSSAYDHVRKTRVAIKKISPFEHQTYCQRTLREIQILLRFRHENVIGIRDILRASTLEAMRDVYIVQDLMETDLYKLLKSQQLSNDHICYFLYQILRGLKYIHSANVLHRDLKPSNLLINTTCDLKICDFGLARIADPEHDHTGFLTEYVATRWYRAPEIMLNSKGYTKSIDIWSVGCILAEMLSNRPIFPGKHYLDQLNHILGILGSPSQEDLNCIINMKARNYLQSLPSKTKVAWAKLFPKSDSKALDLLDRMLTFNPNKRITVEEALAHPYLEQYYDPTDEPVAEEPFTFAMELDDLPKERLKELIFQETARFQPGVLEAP
NUAK family SNF1-like kinase 1, sequence (O60285 whole entry): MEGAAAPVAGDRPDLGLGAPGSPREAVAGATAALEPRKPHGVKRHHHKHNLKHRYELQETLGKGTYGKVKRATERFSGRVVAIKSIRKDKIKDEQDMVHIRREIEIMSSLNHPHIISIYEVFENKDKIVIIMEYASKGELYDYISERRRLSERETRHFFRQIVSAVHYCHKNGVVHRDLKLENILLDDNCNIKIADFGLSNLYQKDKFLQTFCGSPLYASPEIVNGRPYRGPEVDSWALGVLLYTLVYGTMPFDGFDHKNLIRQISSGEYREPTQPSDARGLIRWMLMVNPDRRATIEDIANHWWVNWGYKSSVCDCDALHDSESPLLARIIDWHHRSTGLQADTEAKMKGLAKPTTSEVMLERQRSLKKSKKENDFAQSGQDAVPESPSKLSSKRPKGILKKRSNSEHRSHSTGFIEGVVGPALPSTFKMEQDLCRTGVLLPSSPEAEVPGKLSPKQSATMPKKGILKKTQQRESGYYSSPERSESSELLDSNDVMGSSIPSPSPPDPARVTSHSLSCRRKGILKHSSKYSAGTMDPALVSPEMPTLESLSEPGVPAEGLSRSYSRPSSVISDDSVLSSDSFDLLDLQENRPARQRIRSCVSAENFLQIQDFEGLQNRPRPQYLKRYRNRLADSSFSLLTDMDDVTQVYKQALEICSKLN
Serine/threonine-protein kinase PLK1 (Homo sapiens), sequence (P53350 whole entry): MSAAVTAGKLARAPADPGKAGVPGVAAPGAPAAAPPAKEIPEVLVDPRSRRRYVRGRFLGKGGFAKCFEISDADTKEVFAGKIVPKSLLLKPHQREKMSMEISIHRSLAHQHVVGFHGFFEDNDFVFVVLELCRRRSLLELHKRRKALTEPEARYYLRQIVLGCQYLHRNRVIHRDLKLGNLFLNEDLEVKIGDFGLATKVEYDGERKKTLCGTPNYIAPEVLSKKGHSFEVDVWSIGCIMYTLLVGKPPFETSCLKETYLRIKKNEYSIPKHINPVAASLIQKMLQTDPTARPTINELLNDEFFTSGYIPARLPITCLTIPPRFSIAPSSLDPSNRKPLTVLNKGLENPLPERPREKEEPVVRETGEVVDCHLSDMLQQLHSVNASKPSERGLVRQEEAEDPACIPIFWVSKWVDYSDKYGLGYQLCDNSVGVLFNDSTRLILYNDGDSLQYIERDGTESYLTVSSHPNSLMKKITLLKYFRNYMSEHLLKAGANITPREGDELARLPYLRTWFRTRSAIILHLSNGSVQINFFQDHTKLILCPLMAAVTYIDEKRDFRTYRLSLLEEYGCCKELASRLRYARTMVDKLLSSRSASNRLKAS
Fibroblast growth factor receptor 1 (Homo sapiens), sequence (P11362 22-822 limits assumed): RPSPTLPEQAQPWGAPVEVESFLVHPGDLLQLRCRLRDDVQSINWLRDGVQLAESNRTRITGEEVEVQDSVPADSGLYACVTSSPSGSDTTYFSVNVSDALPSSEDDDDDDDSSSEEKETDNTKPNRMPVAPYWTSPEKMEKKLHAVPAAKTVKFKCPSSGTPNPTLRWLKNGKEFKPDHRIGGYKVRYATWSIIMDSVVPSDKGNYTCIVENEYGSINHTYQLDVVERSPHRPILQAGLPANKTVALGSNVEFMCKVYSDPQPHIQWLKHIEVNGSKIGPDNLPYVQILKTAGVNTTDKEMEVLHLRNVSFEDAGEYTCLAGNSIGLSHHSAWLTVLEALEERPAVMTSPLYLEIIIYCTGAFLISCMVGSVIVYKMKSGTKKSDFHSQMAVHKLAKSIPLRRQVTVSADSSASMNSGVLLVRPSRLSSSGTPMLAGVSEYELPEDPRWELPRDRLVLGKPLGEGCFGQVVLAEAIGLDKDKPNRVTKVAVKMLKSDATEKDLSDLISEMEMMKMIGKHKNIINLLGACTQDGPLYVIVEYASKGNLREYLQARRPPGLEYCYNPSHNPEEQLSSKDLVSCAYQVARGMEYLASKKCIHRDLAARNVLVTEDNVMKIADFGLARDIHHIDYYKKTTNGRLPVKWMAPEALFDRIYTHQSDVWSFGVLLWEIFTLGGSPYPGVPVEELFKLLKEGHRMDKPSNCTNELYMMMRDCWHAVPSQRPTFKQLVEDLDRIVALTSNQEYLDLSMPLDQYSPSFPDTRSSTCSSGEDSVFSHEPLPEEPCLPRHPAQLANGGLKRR
Serine/threonine-protein kinase TAO1 (Homo sapiens), sequence (Q7L7X3 whole entry): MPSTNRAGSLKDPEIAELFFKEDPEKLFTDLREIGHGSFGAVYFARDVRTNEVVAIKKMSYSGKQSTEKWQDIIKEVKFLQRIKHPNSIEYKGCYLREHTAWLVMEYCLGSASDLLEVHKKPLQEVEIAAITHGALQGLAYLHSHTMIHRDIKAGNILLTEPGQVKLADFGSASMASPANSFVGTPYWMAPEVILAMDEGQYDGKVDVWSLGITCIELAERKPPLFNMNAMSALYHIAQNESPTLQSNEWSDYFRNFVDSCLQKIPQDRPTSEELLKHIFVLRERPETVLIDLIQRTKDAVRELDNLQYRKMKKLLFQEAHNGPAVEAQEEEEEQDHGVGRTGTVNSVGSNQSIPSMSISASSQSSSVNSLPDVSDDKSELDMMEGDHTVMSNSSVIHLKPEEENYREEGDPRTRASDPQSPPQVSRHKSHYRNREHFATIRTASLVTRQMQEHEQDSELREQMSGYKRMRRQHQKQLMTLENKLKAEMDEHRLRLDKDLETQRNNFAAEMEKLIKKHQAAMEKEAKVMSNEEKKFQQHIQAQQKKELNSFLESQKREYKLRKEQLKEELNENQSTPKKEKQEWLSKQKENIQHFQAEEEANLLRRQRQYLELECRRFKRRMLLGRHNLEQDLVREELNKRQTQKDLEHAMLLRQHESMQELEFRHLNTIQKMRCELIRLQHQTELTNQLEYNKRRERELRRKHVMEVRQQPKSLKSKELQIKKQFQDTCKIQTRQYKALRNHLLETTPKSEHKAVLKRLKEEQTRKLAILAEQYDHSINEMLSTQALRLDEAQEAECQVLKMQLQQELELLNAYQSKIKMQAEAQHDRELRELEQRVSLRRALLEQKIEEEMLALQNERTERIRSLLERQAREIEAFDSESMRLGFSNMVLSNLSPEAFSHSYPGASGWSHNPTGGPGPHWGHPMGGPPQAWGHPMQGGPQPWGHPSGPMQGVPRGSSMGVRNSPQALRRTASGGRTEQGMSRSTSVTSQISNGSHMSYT
Homeodomain-interacting protein kinase 2 (Homo sapiens), sequence (Q9H2X6 whole entry, looked up): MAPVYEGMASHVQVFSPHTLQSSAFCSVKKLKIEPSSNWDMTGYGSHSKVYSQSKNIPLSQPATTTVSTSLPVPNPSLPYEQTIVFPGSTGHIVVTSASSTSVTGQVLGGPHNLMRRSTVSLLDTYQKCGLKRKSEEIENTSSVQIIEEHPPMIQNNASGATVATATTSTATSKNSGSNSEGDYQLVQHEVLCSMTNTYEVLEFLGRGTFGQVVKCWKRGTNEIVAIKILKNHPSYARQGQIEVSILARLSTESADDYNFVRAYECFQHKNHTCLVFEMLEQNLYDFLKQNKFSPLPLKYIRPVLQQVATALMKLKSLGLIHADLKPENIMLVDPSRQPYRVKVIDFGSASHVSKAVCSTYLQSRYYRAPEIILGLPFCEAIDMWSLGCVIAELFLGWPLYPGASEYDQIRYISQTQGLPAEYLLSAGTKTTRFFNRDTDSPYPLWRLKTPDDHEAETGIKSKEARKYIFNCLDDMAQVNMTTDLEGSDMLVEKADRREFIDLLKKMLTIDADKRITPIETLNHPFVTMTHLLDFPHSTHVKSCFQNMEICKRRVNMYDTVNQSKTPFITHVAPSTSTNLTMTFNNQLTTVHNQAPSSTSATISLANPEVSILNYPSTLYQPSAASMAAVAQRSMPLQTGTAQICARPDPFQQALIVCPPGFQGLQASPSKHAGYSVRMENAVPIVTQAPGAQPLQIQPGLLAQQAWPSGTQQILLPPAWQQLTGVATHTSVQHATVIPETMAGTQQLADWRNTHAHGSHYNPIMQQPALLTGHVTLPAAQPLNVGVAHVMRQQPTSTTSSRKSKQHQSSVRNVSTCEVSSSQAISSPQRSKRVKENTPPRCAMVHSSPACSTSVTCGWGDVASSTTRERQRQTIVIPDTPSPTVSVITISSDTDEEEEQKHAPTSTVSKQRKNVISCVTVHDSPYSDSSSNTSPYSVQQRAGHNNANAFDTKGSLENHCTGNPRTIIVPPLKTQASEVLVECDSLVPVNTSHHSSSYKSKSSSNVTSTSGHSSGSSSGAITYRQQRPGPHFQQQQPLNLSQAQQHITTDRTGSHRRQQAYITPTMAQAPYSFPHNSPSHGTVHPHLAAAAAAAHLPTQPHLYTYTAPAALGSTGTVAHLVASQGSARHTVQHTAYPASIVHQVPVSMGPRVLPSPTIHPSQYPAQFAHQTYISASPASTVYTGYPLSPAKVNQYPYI
Serine/threonine-protein kinase Sgk1 (Homo sapiens), sequence (O00141 whole entry): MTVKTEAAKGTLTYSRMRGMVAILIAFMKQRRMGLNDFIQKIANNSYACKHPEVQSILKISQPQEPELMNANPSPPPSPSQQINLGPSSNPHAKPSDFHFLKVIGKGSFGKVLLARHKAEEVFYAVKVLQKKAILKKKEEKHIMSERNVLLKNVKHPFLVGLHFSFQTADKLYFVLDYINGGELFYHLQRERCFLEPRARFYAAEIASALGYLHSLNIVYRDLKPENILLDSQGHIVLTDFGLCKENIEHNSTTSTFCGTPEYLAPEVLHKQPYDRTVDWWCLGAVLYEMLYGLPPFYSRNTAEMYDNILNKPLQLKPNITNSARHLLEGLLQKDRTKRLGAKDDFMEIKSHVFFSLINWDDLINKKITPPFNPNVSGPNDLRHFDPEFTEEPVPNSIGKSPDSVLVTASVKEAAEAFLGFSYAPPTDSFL

## N#Cc1cnc(Nc2cc(NC[C@H]3CNCCO3)c(C(F)(F)F)cn2)cn1 [SRA-737]
[1]
  Activity: 77%
[2]
  Activity: 36%
[3]
  Activity: Active
[4]
  Activity: 67%
[5]
  Activity: Toxic
[6]
  Activity: 92%
[7]
  Activity: 85%
[8]
  Activity: 54%
[9]
  Activity: 33%
[10]
  Activity: 103%
[11]
  inhibition: 94%
[12]
  Activity: Active
[13]
  Activity: 70%
[14]
  half-life: 2.76 h
[15]
  inhibition: Active
[16]
  Activity: Toxic
[17]
  Cmax: 1620 nM
[18]
  IC50: 3850 nM
[19]
  inhibition: Active
[20]
  CL/F: 36 mL/min/kg
[21]
  Activity: 102%
[22]
  Activity: 82%
[23]
  Activity: 87%
[24]
  IC50: 361 nM
[25]
  PPB: 75.6%
[26]
  IC50: 711 nM
[27]
  Activity: 75%
[28]
  Activity: 59%
